Experimental data reported in PMC9121347 (Bioconjugate Chemistry, 2022).

Key:
[1] = test system: AD (APP/PS1) mice; assay: Dynamic microPET/CT imaging, AD mice; type: in vivo, mouse; details: AD (APP/PS1) vs normal (B6SJL) mice; any time point
[2] = test system: phosphorylation of Akt in hCMEC/D3 monolayers; type: cell-based, human; details: 100 nM, 20 min, 37 °C in DMEM, Western blot, n = 3
In short: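 hCMEC/D3 monolayers treated ± test compound (100 nM) in DMEM, 20 min, 37 °C, washed thrice with PBS, lysed in RIPA with protease/phosphatase inhibitors, protein by BCA. […] Blocked in 5% milk; anti-vinculin, Akt, p-Akt (S473) at 1:1000 overnight at 4 °C; dye-conjugated secondary at 1:2000, 1 h RT. p-AKT/AKT ratio, mean ± SD, unpaired t-test.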

Compound	difference in uptake between normal and AD groups (brain and heart) [1]	phosphorylation of Akt (p-AKT/AKT ratio) [2]
CNc1ccc(-c2nc3ccc(O)cc3s2)cc1 [[^11C]PIB, N-methyl [^11C] 2-(4′-methylaminophenyl)-6-hydroxy-benzothiazole]	neither of them showed any significant difference in the uptake between normal and AD groups at any time point	
[18F]c1ccc(-c2ccc3c(c2)[nH]c2ccncc23)cn1 [[^18F]AV1451, 7-(6-[^18F]fluoropyridin-3-yl)-5H-pyrido[4,3-b]indole]	neither of them showed any significant difference in the uptake between normal and AD groups at any time point	
NOTA-insulin: insulin with p-SCN-Bn-NOTA linked to the lysine residue of chain B; labeling precursor		stimulated the phosphorylation of Akt
